Experimental data from ChEMBL document CHEMBL1146139, “Design and synthesis of novel HIV-1 protease inhibitors incorporating oxyindoles as the P2'-ligands” (Bioorg Med Chem Lett, 2006).

Columns and labels:
[1] = target: Human immunodeficiency virus type 1 protease (Human immunodeficiency virus 1, UniProt Q72874); assay: Inhibitory activity against HIV protease
Summary of the method: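 Enzyme inhibition constants measured against HIV-1 protease following a previously published protocol. Values are means of two determinations.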

[2] = system: MT2; assay: Cytotoxicity against MT2 cells; assay type: functional; settings: Homo sapiens
[3] = system: MT2; assay: Antiviral activity against HIV1 IIIB strain in MT2 cells; assay type: functional, cell-based
Summary of the method: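 IC50 from inhibition of HIV-1 IIIb-induced cytopathogenicity in MT-2 cells. Assays run in duplicate; values are means of two or three determinations.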

Structure (SMILES) | Ki [1] [nM] | also measured
O=C(N[C@@H](Cc1ccccc1)[C@H](O)CN1CC=CCCC12C(=O)Nc1ccccc12)O[C@H]1CO[C@H]2OCC[C@H]21 (stereo partly specified) | > 1000 | –
C=CCCC1(N(CC=C)C[C@@H](O)[C@H](Cc2ccccc2)NC(=O)O[C@H]2CO[C@H]3OCC[C@H]32)C(=O)Nc2ccccc21 (stereo partly specified) | 47 | –
CC1(N(Cc2ccccc2)C[C@@H](O)[C@H](Cc2ccccc2)NC(=O)O[C@H]2CO[C@H]3OCC[C@H]32)C(=O)Nc2ccccc21 (stereo partly specified) | 26 | –
O=C(N[C@@H](Cc1ccccc1)[C@H](O)CN1CCCCCC12C(=O)Nc1ccccc12)O[C@H]1CO[C@H]2OCC[C@H]21 (stereo partly specified) | > 1000 | –
O=C(N[C@@H](Cc1ccccc1)[C@H](O)CN1CC=CCC12C(=O)Nc1ccccc12)O[C@H]1CO[C@H]2OCC[C@H]21 (stereo partly specified) | 126 | –
CC(C)CCN(C[C@@H](O)[C@H](Cc1ccccc1)NC(=O)O[C@H]1CO[C@H]2OCC[C@H]21)C1(C)C(=O)Nc2ccccc21 (stereo partly specified) | 7 | –
C=CCN(C[C@@H](O)[C@H](Cc1ccccc1)NC(=O)O[C@H]1CO[C@H]2OCC[C@H]21)C1(CC=C)C(=O)Nc2ccccc21 (stereo partly specified) | 5 | –
O=C(N[C@@H](Cc1ccccc1)[C@H](O)CN1CCCCC12C(=O)Nc1ccccc12)O[C@H]1CO[C@H]2OCC[C@H]21 (stereo partly specified) | > 1000 | –
CC(C)CN(C[C@@H](O)[C@H](Cc1ccccc1)NC(=O)O[C@H]1CO[C@H]2OCC[C@H]21)C1(C)C(=O)Nc2ccccc21 (stereo in doubt; 3a) | 6 | CC50 [2]: > 10000 nM; IC50 ([3]; Homo sapiens, IIIB, MT2): 300 nM
CC(C)CN(C[C@@H](O)[C@H](Cc1ccccc1)NC(=O)O[C@H]1CO[C@H]2OCC[C@H]21)C1(C)C(=O)Nc2ccccc21 (stereo in doubt; 3b) | 3 | IC50 ([3]; mt2): 480 nM
C=CCC1(N(CC(C)C)C[C@@H](O)[C@H](Cc2ccccc2)NC(=O)O[C@H]2CO[C@H]3OCC[C@H]32)C(=O)Nc2ccccc21 (stereo in doubt; 14a) | 2 | –
C=CCC1(N(CC(C)C)C[C@@H](O)[C@H](Cc2ccccc2)NC(=O)O[C@H]2CO[C@H]3OCC[C@H]32)C(=O)Nc2ccccc21 (stereo in doubt; 14b) | 7 | –
COc1ccc2c(c1)C(C)(N(CC(C)C)C[C@@H](O)[C@H](Cc1ccccc1)NC(=O)O[C@H]1CO[C@H]3OCC[C@H]31)C(=O)N2 (stereo in doubt; 15a) | 102 | –
COc1ccc2c(c1)C(C)(N(CC(C)C)C[C@@H](O)[C@H](Cc1ccccc1)NC(=O)O[C@H]1CO[C@H]3OCC[C@H]31)C(=O)N2 (stereo in doubt; 15b) | 130 | –
CC(C)CN(C[C@@H](O)[C@H](Cc1ccccc1)NC(=O)O[C@H]1CO[C@H]2OCC[C@H]21)C1(C)C(=O)N(C)c2ccccc21 (stereo in doubt; 16a) | 42 | –
CC(C)CN(C[C@@H](O)[C@H](Cc1ccccc1)NC(=O)O[C@H]1CO[C@H]2OCC[C@H]21)C1(C)C(=O)N(C)c2ccccc21 (stereo in doubt; 16b) | 60 | –
CC(C)(C)NC(=O)[C@@H]1C[C@@H]2CCCC[C@@H]2CN1C[C@@H](O)[C@H](Cc1ccccc1)NC(=O)[C@H](CC(N)=O)NC(=O)c1ccc2ccccc2n1 [SAQUINAVIR] | – | CC50 [2]: > 10000 nM; IC50 ([3]; Homo sapiens, IIIB, MT2): 5 nM
